Legend:
SR = experiment: Anticancer activity against human SR cells assessed as cell growth inhibition at 10 uM incubated for 48 hrs by sulforhodamine B assay; type: functional; conditions: read-out: GI
A498 = experiment: Anticancer activity against human A498 cells assessed as cell growth inhibition at 10 uM incubated for 48 hrs by sulforhodamine B assay; type: functional; conditions: read-out: GI
In short: (§1)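 NCI-60 screen: cell lines grown in RPMI 1640 with 5% FBS and 2 mM L-glutamine, plated in 96-well plates at 5,000–40,000 cells/well depending on doubling time. Each line has one single-dose arm at 10 µM and one dose-response arm giving GI50.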

BT-549 = experiment: Anticancer activity against human BT-549 cells assessed as cell growth inhibition at 10 uM incubated for 48 hrs by sulforhodamine B assay; type: functional; conditions: read-out: GI; in short: as §1
UO-31 [1] = experiment: Anticancer activity against human UO-31 cells assessed inhibition of cell growth after 48 hrs by CellTiter-Glo luminescent assay; type: functional, cell-based; conditions: UO-31, 48 h
In short: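 Renal lines grown in RPMI 1640 with 5% FBS and 2 mM L-glutamine, seeded into 384-well plates at 5,000–10,000 cells/well, held 2–3 h at 37 °C, 5% CO2. DMSO stocks (20 mM) serially halved ten times and added at 1:100. Cells exposed 48 h at 37 °C; CellTiter-Glo added, 10 min at room temperature, luminescence read.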

DNA = experiment: Induction of [32P]-labeled 49-mer oligonucleotide duplex DNA 25 (unknown origin) interstrand cross-linking at 2 mM for 48 hrs in presence of 2mM H2O2 by PAGE; type: functional
UO-31 [2] = experiment: Anticancer activity against human UO-31 cells assessed as cell growth inhibition at 10 uM incubated for 48 hrs by sulforhodamine B assay; type: functional; conditions: read-out: GI
PC-3 [3] = experiment: Anticancer activity against human PC-3 cells assessed as cell growth inhibition incubated for 48 hrs by sulforhodamine B assay; type: functional
In short: (§2)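 NCI DTP 60-cell-line screen run at National Cancer Institute. Cells grown in RPMI 1640 with 5% fetal bovine serum and 2 mM L-glutamine, seeded at 5,000–40,000 cells/well depending on doubling time. Single-dose screen at 10 µM gives growth percentage; dose-response series gives GI50.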

HL-60 = experiment: Anticancer activity against human HL-60 cells assessed as cell growth inhibition incubated for 48 hrs by sulforhodamine B assay; type: functional; in short: as §1
NCI-H226 = experiment: Anticancer activity against human NCI-H226 cells assessed as cell growth inhibition incubated for 48 hrs by sulforhodamine B assay; type: functional; in short: as §2
NCI-H522 = experiment: Anticancer activity against human NCI-H522 cells assessed as cell growth inhibition at 10 uM incubated for 48 hrs by sulforhodamine B assay; type: functional; conditions: read-out: GI; in short: as §2
SNB-75 = experiment: Anticancer activity against human SNB-75 cells assessed as cell growth inhibition at 10 uM incubated for 48 hrs by sulforhodamine B assay; type: functional; conditions: read-out: GI
COLO 205 = experiment: Anticancer activity against human COLO 205 cells assessed as cell growth inhibition incubated for 48 hrs by sulforhodamine B assay; type: functional; in short: as §1
MOLT-4 [4] = experiment: Anticancer activity against human MOLT-4 cells assessed as cell growth inhibition at 10 uM incubated for 48 hrs by sulforhodamine B assay; type: functional; conditions: read-out: GI; in short: as §2
ACHN [5] = experiment: Anticancer activity against human ACHN cells assessed as cell growth inhibition at 10 uM incubated for 48 hrs by sulforhodamine B assay; type: functional; conditions: read-out: GI; in short: as §1
786-0 = experiment: Anticancer activity against human 786-0 cells assessed as cell growth inhibition at 10 uM incubated for 48 hrs by sulforhodamine B assay; type: functional; conditions: read-out: GI; in short: as §1
OVCAR-4 = experiment: Anticancer activity against human OVCAR-4 cells assessed as cell growth inhibition incubated for 48 hrs by sulforhodamine B assay; type: functional; in short: as §2
HOP-62 = experiment: Anticancer activity against human HOP-62 cells assessed as cell growth inhibition incubated for 48 hrs by sulforhodamine B assay; type: functional; in short: as §1
NCI-H322M = experiment: Anticancer activity against human NCI-H322M cells assessed as cell growth inhibition at 10 uM incubated for 48 hrs by sulforhodamine B assay; type: functional; conditions: read-out: GI; in short: as §2
HT-29 = experiment: Anticancer activity against human HT-29 cells assessed as cell growth inhibition incubated for 48 hrs by sulforhodamine B assay; type: functional; in short: as §1
ACHN [6] = experiment: Anticancer activity against human ACHN cells assessed inhibition of cell growth after 48 hrs by CellTiter-Glo luminescent assay; type: functional, cell-based
In short: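 Renal lines grown in RPMI 1640 with 5% FBS and 2 mM L-glutamine, plated at 5,000–10,000 cells/well in 384-well plates and held 2–3 h at 37 °C, 5% CO2. Compounds were made as 20 mM DMSO stocks, given as ten 2-fold serial dilutions diluted 1:100 into cells, and incubated 48 h. Read-out was CellTiter-Glo luminescence after 10 min at room temperature.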

[7] = Anticancer activity against human CLL cells assessed as reduction in cell viability incubated for 24 hrs by Annexin/PI staining based fluorescence assay; type: functional
In short: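 CLL lymphocytes were taken from patients' peripheral blood (n=3) by Ficoll-Hypaque, suspended in 10% autologous plasma in RPMI, and exposed to 1, 5, 10, 20, 50 and 100 µM. Viability was measured by annexin V/propidium iodide binding. IC50 comes from one representative patient.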

CCRF-CEM = experiment: Anticancer activity against human CCRF-CEM cells assessed as cell growth inhibition at 10 uM incubated for 48 hrs by sulforhodamine B assay; type: functional; conditions: read-out: GI; in short: as §1
SF-539 = experiment: Anticancer activity against human SF-539 cells assessed as cell growth inhibition incubated for 48 hrs by sulforhodamine B assay; type: functional; in short: as §2
MOLT-4 [8] = experiment: Anticancer activity against human MOLT-4 cells assessed as cell growth inhibition incubated for 48 hrs by sulforhodamine B assay; type: functional; in short: as §2
PC-3 [9] = experiment: Anticancer activity against human PC-3 cells assessed as cell growth inhibition at 10 uM incubated for 48 hrs by sulforhodamine B assay; type: functional; conditions: read-out: GI; in short: as §2
Hs-578T = experiment: Anticancer activity against human Hs-578T cells assessed as cell growth inhibition at 10 uM incubated for 48 hrs by sulforhodamine B assay; type: functional; conditions: read-out: GI; in short: as §1
MCF7 = experiment: Anticancer activity against human MCF7 cells assessed as cell growth inhibition at 10 uM incubated for 48 hrs by sulforhodamine B assay; type: functional; conditions: read-out: GI; in short: as §2
RXF 393 = experiment: Anticancer activity against human RXF 393 cells assessed as cell growth inhibition at 10 uM incubated for 48 hrs by sulforhodamine B assay; type: functional; conditions: read-out: GI; in short: as §2
M14 = experiment: Anticancer activity against human M14 cells assessed as cell growth inhibition at 10 uM incubated for 48 hrs by sulforhodamine B assay; type: functional; conditions: read-out: GI; in short: as §1
NCI/ADR-RES = experiment: Anticancer activity against human NCI/ADR-RES cells assessed as cell growth inhibition at 10 uM incubated for 48 hrs by sulforhodamine B assay; type: functional; conditions: read-out: GI; in short: as §2
HCT-116 = experiment: Anticancer activity against human HCT-116 cells assessed as cell growth inhibition at 10 uM incubated for 48 hrs by sulforhodamine B assay; type: functional; conditions: read-out: GI; in short: as §1
SF-295 = experiment: Anticancer activity against human SF-295 cells assessed as cell growth inhibition at 10 uM incubated for 48 hrs by sulforhodamine B assay; type: functional; conditions: read-out: GI; in short: as §2
T47D = experiment: Anticancer activity against human T47D cells assessed as cell growth inhibition at 10 uM incubated for 48 hrs by sulforhodamine B assay; type: functional; conditions: read-out: GI
SN12C = experiment: Anticancer activity against human SN12C cells assessed as cell growth inhibition at 10 uM incubated for 48 hrs by sulforhodamine B assay; type: functional; conditions: read-out: GI
OVCAR-8 = experiment: Anticancer activity against human OVCAR-8 cells assessed as cell growth inhibition incubated for 48 hrs by sulforhodamine B assay; type: functional; in short: as §2

In the case of `COc1cc(CBr)c(B2OC(C)(C)C(C)(C)O2)c(CBr)c1`, the inhibition of growth at 10 µM (SR) is reported as < 50%, the inhibition of growth at 10 µM (A498) is reported as < 50% and the inhibition of growth at 10 µM (BT-549) is reported as < 50%. For the same molecule, the IC50 (UO-31 [1]) was 10800 nM, the Activity (DNA) was 36% and the inhibition of growth at 10 µM (UO-31 [2]) was < 50%. The GI50 (PC-3 [3]) was 2000 nM, the GI50 (HL-60) was 2000 nM and the GI50 (NCI-H226) was 2000 nM. For the same molecule, the inhibition of growth at 10 µM (NCI-H522) was < 50%, the inhibition of growth at 10 µM (SNB-75) was < 50% and the GI50 (COLO 205) was 2000 nM. The inhibition of growth at 10 µM (MOLT-4 [4]) was < 50%, the inhibition of growth at 10 µM (ACHN [5]) was < 50% and the inhibition of growth at 10 µM (786-0) was < 50%. For the same molecule, the GI50 (OVCAR-4) was 2000 nM, the GI50 (HOP-62) was 2000 nM and the inhibition of growth at 10 µM (NCI-H322M) was < 50%. For the same molecule, the GI50 (HT-29) was 2000 nM, the IC50 (ACHN [6]) was 20000 nM and the IC50 [7] was 28400 nM. For the same molecule, the inhibition of growth at 10 µM (CCRF-CEM) was < 50%, the GI50 (SF-539) was 2000 nM and the GI50 (MOLT-4 [8]) was 2000 nM. The inhibition of growth at 10 µM (PC-3 [9]) was < 50%, the inhibition of growth at 10 µM (Hs-578T) was < 50% and the inhibition of growth at 10 µM (MCF7) was < 50%. For the same molecule, the inhibition of growth at 10 µM (RXF 393) was < 50%, the inhibition of growth at 10 µM (M14) was < 50% and the inhibition of growth at 10 µM (NCI/ADR-RES) was < 50%. For the same molecule, the inhibition of growth at 10 µM (HCT-116) was < 50%, the inhibition of growth at 10 µM (SF-295) was < 50% and the inhibition of growth at 10 µM (T47D) was < 50%. The inhibition of growth at 10 µM (SN12C) was < 50% and the GI50 (OVCAR-8) was 2000 nM.

Reference: ChEMBL document CHEMBL5260806, “Hydrogen peroxide activated quinone methide precursors with enhanced DNA cross-linking capability and cytotoxicity towards cancer cells” (Eur J Med Chem, 2017)
